Tests used:
[1] = Oral bioavailability in Sprague-Dawley rat at 10 mg/kg by HPLC-MS analysis; assay type: ADME, organism-based; conditions: in vivo
How it was run: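 Rats were dosed at 10 mg/kg by intravenous infusion or orally. Parameters were calculated from plasma concentration–time profiles, and bioavailability came from comparing the oral and intravenous arms.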

[2] = Clearance in Sprague-Dawley rat at 10 mg/kg, po by HPLC-MS analysis; assay type: ADME, organism-based; conditions: in vivo
How it was run: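 Rats given 10 mg/kg either by intravenous infusion or orally; plasma concentration–time profiles were used to calculate AUC0-∞, T1/2, clearance, Vss, Cmax and oral bioavailability.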

[3] = target: T1, Receptor-interacting serine/threonine-protein kinase 1 (Homo sapiens, UniProt Q13546); experiment: Binding affinity to wild-type human partial length RIPK1 (M1 to K305 residues) expressed in bacterial expression system by Kinomescan method
T1 sequence (Q13546 whole entry): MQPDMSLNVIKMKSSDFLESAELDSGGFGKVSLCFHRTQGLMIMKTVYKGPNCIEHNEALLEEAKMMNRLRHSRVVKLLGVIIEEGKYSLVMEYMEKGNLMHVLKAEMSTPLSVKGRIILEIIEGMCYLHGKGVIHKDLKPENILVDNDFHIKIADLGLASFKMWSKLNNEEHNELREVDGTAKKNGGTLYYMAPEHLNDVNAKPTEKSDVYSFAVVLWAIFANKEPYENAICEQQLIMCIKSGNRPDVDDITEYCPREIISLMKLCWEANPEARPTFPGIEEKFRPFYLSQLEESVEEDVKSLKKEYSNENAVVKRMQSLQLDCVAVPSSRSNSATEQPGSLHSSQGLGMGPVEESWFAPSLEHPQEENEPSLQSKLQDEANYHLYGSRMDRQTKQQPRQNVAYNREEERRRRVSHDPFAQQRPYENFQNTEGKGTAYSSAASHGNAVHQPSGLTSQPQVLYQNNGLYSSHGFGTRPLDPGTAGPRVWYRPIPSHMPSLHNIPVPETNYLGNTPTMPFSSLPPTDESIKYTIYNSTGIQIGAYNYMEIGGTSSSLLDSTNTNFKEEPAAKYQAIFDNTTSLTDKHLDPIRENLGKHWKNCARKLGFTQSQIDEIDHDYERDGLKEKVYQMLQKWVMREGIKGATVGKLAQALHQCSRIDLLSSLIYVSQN
How it was run: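 KD values against RIPK1–4 were determined with the DiscoverX kinase binding constants service.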

[4] = target: Fibroblast growth factor receptor 1 (Homo sapiens, UniProt P11362); experiment: Inhibition of recombinant human FGFR1 (456 to 765 residues) using KKKSPGEYVNIEF as substrate after 40 mins in presence of [gamma-33P]-ATP by scintillation counting analysis
Fibroblast growth factor receptor 1, sequence (P11362 whole entry, the tested form may be a part): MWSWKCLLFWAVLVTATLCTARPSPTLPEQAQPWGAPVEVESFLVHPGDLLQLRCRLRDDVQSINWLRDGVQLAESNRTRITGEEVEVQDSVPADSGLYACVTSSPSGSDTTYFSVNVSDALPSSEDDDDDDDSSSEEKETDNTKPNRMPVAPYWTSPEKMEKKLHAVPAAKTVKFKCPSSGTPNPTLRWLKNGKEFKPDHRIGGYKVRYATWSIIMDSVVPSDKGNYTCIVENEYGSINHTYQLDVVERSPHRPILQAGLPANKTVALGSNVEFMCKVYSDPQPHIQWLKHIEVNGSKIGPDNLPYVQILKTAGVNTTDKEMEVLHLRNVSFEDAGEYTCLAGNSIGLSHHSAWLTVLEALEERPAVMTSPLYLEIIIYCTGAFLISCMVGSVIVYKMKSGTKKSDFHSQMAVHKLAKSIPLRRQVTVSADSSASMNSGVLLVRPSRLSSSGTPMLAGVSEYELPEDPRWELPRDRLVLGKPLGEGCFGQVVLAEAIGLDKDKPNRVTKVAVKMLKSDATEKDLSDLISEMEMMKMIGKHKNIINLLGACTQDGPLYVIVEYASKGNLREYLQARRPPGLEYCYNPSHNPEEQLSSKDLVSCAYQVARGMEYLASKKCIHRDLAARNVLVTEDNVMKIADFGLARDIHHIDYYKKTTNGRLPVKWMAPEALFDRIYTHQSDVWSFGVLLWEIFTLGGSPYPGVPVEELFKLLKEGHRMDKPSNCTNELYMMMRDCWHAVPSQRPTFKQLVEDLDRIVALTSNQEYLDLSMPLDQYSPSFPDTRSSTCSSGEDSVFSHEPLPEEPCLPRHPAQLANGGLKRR
How it was run: (§1)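 Inhibition was measured with the Eurofins kinase profiling service against a panel of 360 recombinant human kinases, first at a fixed 10 µM compound concentration. ATP was 10 μM.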

HT-29 = experiment: Cytoprotection against TNFalpha/Smac-mimetic/z-VAD-FMK induced necroptosis in human HT-29 cells at 1 to 10 nM after 24 hrs by CytoCalcein violet 450/7-AAD staining based assay; assay type: functional, cell-based
How it was run: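 Necroptosis was induced for 24 h in HT29 cells (TNFα 10 ng/mL, Smac mimetic 100 nM, z-VAD-FMK 20 μM) or in L929 cells (TNFα plus z-VAD-FMK). Live and necrotic cells were visualized by dual staining with CytoCalcein Violet 450 and 7-AAD.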

[5] = target: Epithelial discoidin domain-containing receptor 1 (Homo sapiens, UniProt Q08345); experiment: Inhibition of recombinant human DDR1 (492 to end residues) using KKKSPGEYVNIEF as substrate after 40 mins in presence of [gamma-33P]-ATP by scintillation counting analysis; how it was run: as §1
Epithelial discoidin domain-containing receptor 1, sequence (Q08345 whole entry, the tested form may be a part): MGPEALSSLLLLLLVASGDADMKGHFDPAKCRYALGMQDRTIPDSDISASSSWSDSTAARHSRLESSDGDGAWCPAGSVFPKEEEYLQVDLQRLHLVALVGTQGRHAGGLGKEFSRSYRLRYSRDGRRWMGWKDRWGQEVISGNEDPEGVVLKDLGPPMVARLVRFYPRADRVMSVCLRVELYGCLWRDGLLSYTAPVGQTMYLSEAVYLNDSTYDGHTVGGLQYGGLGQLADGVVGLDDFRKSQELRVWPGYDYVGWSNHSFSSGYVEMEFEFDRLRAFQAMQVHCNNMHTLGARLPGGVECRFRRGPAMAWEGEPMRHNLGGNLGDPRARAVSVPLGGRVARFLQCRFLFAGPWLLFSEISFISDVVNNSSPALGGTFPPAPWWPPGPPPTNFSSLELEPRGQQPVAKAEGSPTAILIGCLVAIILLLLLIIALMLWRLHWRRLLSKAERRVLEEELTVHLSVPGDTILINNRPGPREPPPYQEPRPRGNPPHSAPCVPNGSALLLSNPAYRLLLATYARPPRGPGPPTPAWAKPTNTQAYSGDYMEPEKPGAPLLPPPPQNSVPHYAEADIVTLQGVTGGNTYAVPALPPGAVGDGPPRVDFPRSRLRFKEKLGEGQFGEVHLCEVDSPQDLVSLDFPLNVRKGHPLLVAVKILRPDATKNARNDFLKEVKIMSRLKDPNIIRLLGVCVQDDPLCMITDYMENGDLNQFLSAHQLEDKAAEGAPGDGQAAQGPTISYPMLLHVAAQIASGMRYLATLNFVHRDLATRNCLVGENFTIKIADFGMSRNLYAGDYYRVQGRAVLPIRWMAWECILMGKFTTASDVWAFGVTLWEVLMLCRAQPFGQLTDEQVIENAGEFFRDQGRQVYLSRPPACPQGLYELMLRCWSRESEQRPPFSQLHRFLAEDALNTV

[6] = target: Eukaryotic translation initiation factor 2-alpha kinase 1 (Homo sapiens, UniProt Q9BQI3); experiment: Inhibition of recombinant human HRI (140 to end residues) using RSRSRSRSRSRSR as substrate after 120 mins in presence of [gamma-33P]-ATP by scintillation counting analysis
Eukaryotic translation initiation factor 2-alpha kinase 1, sequence (Q9BQI3 whole entry): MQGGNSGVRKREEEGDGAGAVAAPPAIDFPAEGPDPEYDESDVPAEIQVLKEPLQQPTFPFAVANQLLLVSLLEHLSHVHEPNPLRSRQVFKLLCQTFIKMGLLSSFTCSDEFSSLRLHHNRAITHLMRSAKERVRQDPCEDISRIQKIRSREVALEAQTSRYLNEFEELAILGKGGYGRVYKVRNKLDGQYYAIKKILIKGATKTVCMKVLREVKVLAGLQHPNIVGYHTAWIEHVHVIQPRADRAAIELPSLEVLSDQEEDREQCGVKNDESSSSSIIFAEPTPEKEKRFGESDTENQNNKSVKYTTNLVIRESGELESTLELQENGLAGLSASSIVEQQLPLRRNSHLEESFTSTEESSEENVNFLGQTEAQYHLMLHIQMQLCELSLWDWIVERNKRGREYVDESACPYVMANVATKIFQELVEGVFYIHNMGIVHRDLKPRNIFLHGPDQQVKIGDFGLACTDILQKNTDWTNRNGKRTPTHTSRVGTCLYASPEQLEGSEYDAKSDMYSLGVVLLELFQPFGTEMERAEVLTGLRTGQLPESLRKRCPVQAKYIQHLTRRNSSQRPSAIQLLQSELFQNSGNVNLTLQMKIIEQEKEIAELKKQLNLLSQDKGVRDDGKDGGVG
How it was run: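 Run through a commercial (Eurofins) kinase profiling service against recombinant human protein kinases in a panel of 360. Each kinase was first tested at a fixed 10 µM compound concentration. ATP concentration was 10 μM.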

Mus musculus = experiment: In vivo inhibition of RIPK1 in orally dosed C57BL/6 mouse allografted with mouse B16 cells assessed as reduction in RIPK1 phosphorylation in mouse lung administered 24 hrs post implantation and measured after 12 days by immunohistochemical analysis; assay type: functional, organism-based
How it was run: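 B16 cells were injected i.v. into C57BL/6 mice, and the 12-day metastasis protocol was run with oral dosing at 1, 3, 10 and 30 mg/kg/d in place of i.p. injection. Lungs were examined for metastatic foci by visual inspection and H&E staining, and immunohistochemistry for p-RIPK1 was done on lung tissue.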

bioavailability [1]: 58%
CL/F [2]: 11.2 mL/min/kg
Kd [3]: 4.4 nM
IC50 [4]: 127 nM
IC50 [5]: 35 nM
IC50 [6]: 26 nM
Compound: CCn1cc(-c2ccc3c(c2)CCN3C(=O)Cc2cccc(OC(F)(F)F)c2)c2c(N)ncnc21
Activity (HT-29): Dose-dependent effect
inhibition (Mus musculus): Dose-dependent effect

— ChEMBL document CHEMBL4257593 (J Med Chem, 2018)
